Screening data: PubChem, Broad Institute
Only some compounds are listed: those with a hit (about 3.1% of all), similar ones and a draw of the others.
Beta cell apopt = beta cell apoptosis inhibition. INS-1E cytokine-induced death, ATP luminescence, 48 h; percent of positive-control rescue, neutral wells zero. protection from apoptosis, % (concentration not given with the values). 0.8% of 300,000 active. AID 435005;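 active = Every replicate reaches about 75%, or at least half do and their mean reaches it too, limit read from the data; inconclusive = At least half of replicates reach the limit but their mean does not; inactive = Under half of replicates reach the limit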;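 note: 0% = cytokine-treated negative control wells and 100% = positive control rescue; higher means more ATP so stronger rescue from cytokine killing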
PolyA inh = blocks polyadenylation in yeast reporter cells; S. cerevisiae SKY197-pL101 polyadenylation reporter, beta-gal luminescence; efflux-impaired pdr1/pdr3 knockout yeast; score 100 = 6 SD above DMSO; activity score, % at 12 µM; 0.02% of 300,000 active;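 active = lowest replicate activity score at least 50, where 100 means six control SD above control mean; inconclusive = lowest score under 50 but half or more replicates reach 50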;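 note: yeast exposed to compound for 9 h at 30 °C; higher score means more reporter readthrough which indicates perturbed polyadenylation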
CSC inhib = blocks cancer stem cells; cancer stem cell-like cells viability, luminescence; inhibition, % at 7.5 µM; 1.1% of 300,000 active; AID 2717; in the data active = inhibition above about 75%; inconclusive = no clear call, values can overlap the other calls; tested in HMLE shEcad cells
T cruzi inh = T. cruzi replication inhibition | T. cruzi beta-gal in NIH3T3, luminescence, 90 h | inhibition, % (test concentration not listed) | 1.4% of 300,000 active | AID 1885;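 active = mean inhibition across valid replicates above about 55%, limit read from the data; inconclusive = mean below that limit but half or more replicates reach it; inactive = mean below it, under half of replicates reach it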;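 note: signal also drops with host cell toxicity which is not excluded here; 0% = plate median of DMSO wells and 100% = zero luminescence signal; higher percent means less beta-gal luminescence so fewer parasites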
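System: mouse NIH/3T3 fibroblasts infected with β-gal-expressing T. cruzi Tulahuen C4 / Input: NIH/3T3 cells, 5,000 per well / Buffer or medium: Low-serum DMEM with 2% FBS / Probe or stimulus: 5000 reporter trypomastigotes per well / Schedule: ≥90 h infection period, 3 h prior cell attachment / Measured by: GalScreen luminescence, 60 min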
HIF activator = HIF pathway transcriptional activation | U2OS HRE-luciferase reporter, luminescence; normalized: DMSO 0%, desferrioxamine 100% | activation, % at 7.5 µM (by protocol) | 0.32% of 300,000 active;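 active = mean activation of at least 10% of the iron chelator positive control signal, with at least half of replicates also reaching 10%; inconclusive = mean and replicate majority disagree about reaching 10%; inactive = mean and most replicates under 10%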
Calb FLC = C. albicans growth modulation with fluconazole | C. albicans CaCi-2 (fluconazole-resistant clinical isolate) + fluconazole, Alamar Blue growth, 48 h | growth inhibition, % (test concentration not listed) | 0.57% of 300,000 active;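 active = growth inhibition above about 58% in most replicates, limit read from the data, passing the limit was not always enough; inconclusive = exactly half the replicates above a set limit; inactive = most replicates below a set limit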;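 note: all wells also contain fluconazole at 8 µg/ml as a sub-toxic cotreatment; 0% = median of DMSO wells and 100% = median of geldanamycin control wells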
* marks the source's active call; other numbers are inactive results.

Screening CCn1cc(C(=O)NCC(OC)OC)c(=O)c2cc(S(=O)(=O)N3CCC(C)CC3)ccc21 returned Beta cell apopt 4.3, PolyA inh -7.2, CSC inhib -1.3, T cruzi inh 9.8, HIF activator 29.7* and Calb FLC -1.6.
For Fc1ccc(-c2csc(N3CCSCC3)n2)cc1 the results were Beta cell apopt -2.0, PolyA inh -32.8, CSC inhib -12.3, T cruzi inh 11.1, HIF activator 0.7 and Calb FLC 2.4.
`CCOc1ccc(CCNC(=O)COC(=O)c2nc(Cl)ccc2Cl)cc1OCC` gave Beta cell apopt -7.3, PolyA inh -9.6, CSC inhib -13.6, T cruzi inh -1.0, HIF activator 1.9 and Calb FLC -4.1.
COC(=O)c1cc(=O)n(CCc2ccccc2)c(=Nc2ccc(F)cc2)s1 was read as Beta cell apopt 10.5, PolyA inh -6.8, CSC inhib 60.0, T cruzi inh 47.9, HIF activator -0.1 and Calb FLC -7.1.
For Nc1[nH]n(-c2ccccc2)c(=O)c1N=Nc1ccc2c(c1)OCO2 the results were Beta cell apopt 15.5, PolyA inh 0.1, CSC inhib 112.9*, T cruzi inh 12.0, HIF activator 2.8 and Calb FLC 3.5.
O=S(=O)(C/C(=C/CO)S(=O)(=O)c1ccccc1)c1ccccc1 was read as Beta cell apopt 90.3*, PolyA inh -3.9, CSC inhib 3.1, T cruzi inh 61.9*, HIF activator -1.5 and Calb FLC 12.0.
For CC(C)N1CCN(C(=O)c2ccc(OC3CCN(CCc4ccccc4)CC3)cc2)CC1 the results were Beta cell apopt -2.9, PolyA inh 19.2, CSC inhib -1.3, T cruzi inh -22.7, HIF activator 0.3 and Calb FLC 6.8.
For Cc1ccccc1C1C(C#N)=C2N=C(N)c3c(sc4c3CCCCC4)N2C2=C1C(=O)CC(C)(C)C2 (stereo unspecified) the results were Beta cell apopt -3.6, PolyA inh -4.2, CSC inhib 11.5, T cruzi inh 57.6*, HIF activator -0.6 and Calb FLC -10.3.
Screening Cc1cc(SCC(=O)N/N=C/c2ccc(O)c(O)c2)nc2ccccc12 returned Beta cell apopt 5.7, PolyA inh -3.8, CSC inhib 47.1, T cruzi inh -7.9, HIF activator -0.6 and Calb FLC -12.3.
`Cc1ccc(NC(=O)C2CCCN(C3=NS(=O)(=O)c4ccccc43)C2)c(O)c1` (stereo unspecified) gave Beta cell apopt 0.8 and CSC inhib -13.7.
Screening CC(C)c1ccc(S(=O)(=O)N2CCN(C(=O)C3CC3C)CC2)cc1 (stereo unspecified) returned Beta cell apopt 4.2, PolyA inh -1.1, T cruzi inh 0.0, HIF activator 0.1 and Calb FLC -3.9.
`CC1CCCCN1Cc1nc2c(c(=O)n(C)c(=O)n2C)n1Cc1c(F)cccc1Cl` (stereo unspecified) gave Beta cell apopt 14.1 and CSC inhib 76.6*.
For CN1CCC(N(C)CC(=O)Nc2cccc(Oc3ccccc3)c2)CC1 the results were Beta cell apopt -3.6, PolyA inh 10.9, CSC inhib 52.9, T cruzi inh 61.7*, HIF activator 0.0 and Calb FLC -3.3.
Screening CSc1ccccc1NC(=O)CN1CCN(S(=O)(=O)c2ccccc2[N+](=O)[O-])CC1 returned Beta cell apopt -20.3 and CSC inhib -10.1.
Screening CCOC(=O)c1c(NC(=O)COC(=O)Cc2ccccc2[N+](=O)[O-])sc(C(=O)N(C)C)c1C returned Beta cell apopt -3.3, PolyA inh 5.1, CSC inhib 0.9, T cruzi inh 16.4, HIF activator -1.6 and Calb FLC -4.8.
CCOC(=O)C1CCCCN1Cc1ccc(OC)c(OC)c1 (stereo unspecified) was read as Beta cell apopt -9.2, PolyA inh 25.4, CSC inhib -6.7, T cruzi inh -5.4, HIF activator -0.2 and Calb FLC 1.2.
`COc1cc(CN(C(=S)NCC(=O)NC2CCCC2)C2CCCC2)cc(OC)c1OC` gave Beta cell apopt 2.6, PolyA inh -9.9, CSC inhib 4.1, T cruzi inh 13.5, HIF activator -0.3 and Calb FLC -0.6.
Screening CCOC(=O)N/N=C\c1ccc([N+](=O)[O-])o1 returned Beta cell apopt -9.3, PolyA inh -16.0, CSC inhib 2.1, T cruzi inh 75.0*, HIF activator -0.7 and Calb FLC 22.1.
For O=C(Nc1ccccc1F)c1ccc2ncsc2c1 the results were PolyA inh -20.0, T cruzi inh 4.4, HIF activator 2.1 and Calb FLC 105.3*.
O=C(NCCSc1c[nH]c2ccccc12)c1ccc(Br)o1 was read as Beta cell apopt -0.1, PolyA inh -20.7, CSC inhib -9.4, T cruzi inh -15.7, HIF activator 16.1* and Calb FLC 1.7.
For O=C(NCC1COc2ccccc2O1)c1ccc(NC(=O)C(c2ccccc2)c2ccccc2)cc1 (stereo unspecified) the results were Beta cell apopt 21.1, PolyA inh 12.4, CSC inhib 12.3, T cruzi inh 84.7*, HIF activator 0.4 and Calb FLC -11.4.
Screening O=C(N/N=C/c1ccc(-c2cccc(C(F)(F)F)c2)o1)c1cccc(F)c1 returned Beta cell apopt 5.2, PolyA inh 23.4, CSC inhib 58.0, T cruzi inh 68.8*, HIF activator 0.9 and Calb FLC -16.4.
CCCCc1sc(-c2c(C#N)c(N)nc3c2CCCCC3)cc1[N+](=O)[O-] was read as Beta cell apopt -1.8, PolyA inh -9.0, CSC inhib 41.3, T cruzi inh 55.0*, HIF activator -0.1 and Calb FLC 60.7.
Screening NC(=S)N=Nc1c(O)n(Cc2ccc(F)cc2)c2ccccc12 returned Beta cell apopt 19.9, PolyA inh 18.8, CSC inhib 15.1, T cruzi inh 45.7, HIF activator -0.3 and Calb FLC 0.7.
`OC1CCN(c2cc(-c3ccccc3)nc3cc(-c4ccc(F)cc4)nn23)CC1` gave Beta cell apopt 8.9, PolyA inh -28.5, CSC inhib 88.3*, T cruzi inh 38.4, HIF activator -0.1 and Calb FLC 15.4.
For CCCOc1ccc(-c2nc(C#N)c(NCCCn3ccnc3)o2)cc1 the results were Beta cell apopt 10.0, PolyA inh -1.5, CSC inhib 45.4, T cruzi inh 42.8, HIF activator -0.3 and Calb FLC -28.9.
`N=C1S/C(=C\c2ccco2)C(=O)N1c1ccc2c(c1)OCO2` gave Beta cell apopt -5.5, PolyA inh -8.5, CSC inhib -4.6, T cruzi inh -1.6, HIF activator 0.5 and Calb FLC -5.7.
